CHRM5 agonist – human M5 muscarinic receptor agonists, primary screen, CHO-K1 cells, Fluo-8 calcium fluorescence | Muscarinic acetylcholine receptor M5 (Homo sapiens), P08912 | CHO-K1 hM5 cells; 0% DMSO wells, 100% maximal acetylcholine response | activation, % at 3 µM | 360,000 tested, 0.19% active | AID 624037, 2012;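 active = activation above the run's mean over test compounds plus 3 SD, cut at about 23% in these data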;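 note: signal is peak over basal fluorescence ratio across the kinetic read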
CHRM4 antagonist – human M4 muscarinic receptor antagonists, primary screen, CHO cells, Fluo-8 calcium fluorescence | Muscarinic acetylcholine receptor M4 (Homo sapiens), P08173 | CHO-hM4 cells, ACh EC80 | inhibition, % at 3 µM | 360,000 tested, 0.73% active | AID 624125, 2012;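 active = inhibition above its plate's cutoff, the mean inhibition of sample wells plus 3 SD, cut at about 27% in these data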;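 note: 0% = acetylcholine EC80 with DMSO and 100% = DMSO without agonist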
Target sequence (P08173 whole entry, looked up): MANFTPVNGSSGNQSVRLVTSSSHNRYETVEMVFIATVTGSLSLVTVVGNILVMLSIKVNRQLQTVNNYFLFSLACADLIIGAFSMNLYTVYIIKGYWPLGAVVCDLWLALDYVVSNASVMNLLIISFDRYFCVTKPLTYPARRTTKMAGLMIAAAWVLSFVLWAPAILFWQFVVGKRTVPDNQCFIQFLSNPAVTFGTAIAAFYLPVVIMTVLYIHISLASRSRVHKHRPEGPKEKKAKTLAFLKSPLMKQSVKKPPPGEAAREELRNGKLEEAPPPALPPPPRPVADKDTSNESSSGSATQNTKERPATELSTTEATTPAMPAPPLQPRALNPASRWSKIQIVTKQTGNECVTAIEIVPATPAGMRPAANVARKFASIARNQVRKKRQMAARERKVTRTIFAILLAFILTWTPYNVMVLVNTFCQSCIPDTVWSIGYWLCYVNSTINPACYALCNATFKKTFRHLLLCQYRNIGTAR
CHRM4 agonist – human M4 muscarinic receptor agonists, primary screen, CHO-K1 cells, Fluo-8 calcium fluorescence; Muscarinic acetylcholine receptor M4 (Homo sapiens), P08173; CHO-K1 hM4/Gqi5; vehicle 0%, full acetylcholine response 100%; activation, % at 3 µM; 360,000 tested, 0.14% active;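 active = activation above the run mean over all test wells plus 3 SD, cut at about 32% in these data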;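 note: peak over basal fluorescence ratio per well then scaled between controls; 0% = DMSO wells and 100% = acetylcholine at EC100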
CHRM5 PAM – human M5 muscarinic receptor positive allosteric modulators, primary screen, CHO-K1 cells, Fluo-8 calcium fluorescence; Muscarinic acetylcholine receptor M5 (Homo sapiens), P08912; CHO-K1 hM5, ACh EC20 PAM; 0% = ACh EC20, 100% = ACh EC100; activation, % at 3 µM; 360,000 tested, 0.3% active;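 active = activation above the run cutoff, the mean activation of all test compounds plus 3 SD, cut at about 18% in these data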
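Replicates: One well per compound, no replicates | System: Human M5 receptor in CHO-K1 cells | Benchmarks: Low control EC20 acetylcholine (0%), high control EC100 acetylcholine (100%) | Probe or stimulus: Acetylcholine, EC20 level | Times: Fluo-8 loading 80 min at 37 °C plus 30 min room temperature | Signal: Intracellular calcium via Fluo-8 fluorescence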
CHRM5 antagonist – human M5 muscarinic receptor antagonists, primary screen, CHO cells, Fluo-8 calcium fluorescence. 360,000 tested, 0.59% active. Muscarinic acetylcholine receptor M5 (Homo sapiens), P08912. CHO-hM5 cells, ACh EC80. inhibition, % at 3 µM;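 active = inhibition above a per-plate cutoff, the mean of that plate's test compounds plus 3 SD, cut at about 27% in these data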;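 note: 0% = acetylcholine EC80 with DMSO and 100% = DMSO without agonist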
M4 PAM – human M4 muscarinic receptor positive allosteric modulators, primary screen, CHO-K1 cells, Fluo-8 calcium fluorescence; Muscarinic acetylcholine receptor M4 (Homo sapiens), P08173; CHO-K1 hM4/Gqi5, ACh EC20; 0% = ACh EC20, 100% = maximal ACh; activation, % at 3 µM; 360,000 tested, 0.4% active; AID 624126, 2012;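 active = activation above its plate's cutoff, the mean activation of sample wells plus 3 SD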
An asterisk follows results filed as active. Compounds with a hit are over-represented: about 1.8% of the library has one in this group of screens.

Results for Nc1c(Cl)cc([N+](=O)[O-])cc1Cl ?
CHRM5 agonist: -6; CHRM4 antagonist: -21; CHRM4 agonist: 2; CHRM5 PAM: -7; CHRM5 antagonist: -1; M4 PAM: 3

Results for O=C(O)C(O)(c1ccccc1)C1CCCC1 (centres undefined) ?
CHRM5 agonist: -7; CHRM4 antagonist: -5; CHRM4 agonist: 1; CHRM5 PAM: -7; CHRM5 antagonist: 2; M4 PAM: 3

Results for CCOC(=O)[C@]1(C#N)[C@@H]2C=CC(C(N)=O)=CN2[C@@H](C(N)=O)[C@@H]1c1ccc(F)cc1 ?
CHRM5 agonist: -5; CHRM4 antagonist: -5; CHRM4 agonist: 1; CHRM5 PAM: 0; CHRM5 antagonist: 6; M4 PAM: 24

How did Brc1ccc2c(c1)C(OC1CN3CCC1CC3)c1ccccc1CS2 (centres undefined) do in these assays?
CHRM5 agonist: -1; CHRM4 antagonist: 100*; CHRM4 agonist: 10; CHRM5 PAM: -19; CHRM5 antagonist: 100*; M4 PAM: -41

How did CCCCCCn1c(O)c(C=Nc2c(C)n(C)n(-c3ccccc3)c2=O)c(=O)[nH]c1=O do in these assays?
CHRM5 agonist: -4; CHRM4 antagonist: -8; CHRM4 agonist: -1; CHRM5 PAM: 25*; CHRM5 antagonist: 19; M4 PAM: 12

How did COC(=O)C1=C(c2ccc(C(C)=O)cc2)C[C@@H]2CC[C@H]1N2C(=O)NCc1ccc(C(F)(F)F)cc1 do in these assays?
CHRM5 agonist: 38*; CHRM4 antagonist: 2; CHRM4 agonist: 36*; CHRM5 PAM: -19; CHRM5 antagonist: 13; M4 PAM: -6

What do the screens show for `O=C(O)C1CN2CCC1CC2` (centres undefined)?
CHRM5 agonist: 37*; CHRM4 antagonist: 10; CHRM4 agonist: 1; CHRM5 PAM: -10; CHRM5 antagonist: -1; M4 PAM: 1

How did CN1CCCC(C(O)(c2ccccc2)c2ccccc2)C1 (centres undefined) do in these assays?
CHRM5 agonist: -20; CHRM4 antagonist: -11; CHRM4 agonist: 1; CHRM5 PAM: -14; CHRM5 antagonist: -2; M4 PAM: -18

Results for C[C@]12CCC(=O)C=C1CCC1C2CC[C@@]2(C)C1CC[C@]2(C)O (some centres undefined) ?
CHRM5 agonist: 0; CHRM4 antagonist: 1; CHRM4 agonist: 6; CHRM5 PAM: -11; CHRM5 antagonist: 18; M4 PAM: -6

Results for COCCCN1CCN(c2nnc3n2-c2sc(Br)cc2C(c2ccccc2Cl)=NC3)CC1 ?
CHRM5 agonist: -5; CHRM4 antagonist: 10; CHRM4 agonist: 2; CHRM5 PAM: -3; CHRM5 antagonist: 11; M4 PAM: -4

How did CC(=O)N1CCC(N2CCCC(C(=O)c3cccc(Cl)c3)C2)CC1 (centres undefined) do in these assays?
CHRM5 agonist: -10; CHRM4 antagonist: 27*; CHRM4 agonist: 1; CHRM5 PAM: -16; CHRM5 antagonist: 18; M4 PAM: -21

What do the screens show for `CN1C2CCC1CC(OC(=O)c1cccc(O)c1)C2` (centres undefined)?
CHRM5 agonist: -6; CHRM4 antagonist: 7; CHRM4 agonist: 0; CHRM5 PAM: -23; CHRM5 antagonist: 20; M4 PAM: -10

Results for O=[N+]([O-])/C=C/c1c(Cl)cccc1Cl ?
CHRM5 agonist: -3; CHRM4 antagonist: 18; CHRM4 agonist: 16; CHRM5 PAM: -24; CHRM5 antagonist: 29*; M4 PAM: -9

What do the screens show for `COc1ccc(C(=O)C2CCCN(C3CSCCSC3)C2)cc1OC` (centres undefined)?
CHRM5 agonist: -19; CHRM4 antagonist: 39*; CHRM4 agonist: 2; CHRM5 PAM: -16; CHRM5 antagonist: 9; M4 PAM: -27

How did OC(Cn1c2ccccc2c2ccccc21)C[n+]1cccc2ccccc21 (centres undefined) do in these assays?
CHRM5 agonist: -13; CHRM4 antagonist: 40*; CHRM4 agonist: 0; CHRM5 PAM: -22; CHRM5 antagonist: 58*; M4 PAM: -27

How did CCCNC(=O)N1[C@H]2CC[C@@H]1C(C(=O)OC)=C(c1ccc(F)cc1OCc1ccccc1)C2 do in these assays?
CHRM5 agonist: -2; CHRM4 antagonist: 4; CHRM4 agonist: 0; CHRM5 PAM: -7; CHRM5 antagonist: 2; M4 PAM: -3

How did Clc1ccc2c(c1)C(OC1CN3CCC1CC3)c1ccccc1CS2 (centres undefined) do in these assays?
CHRM5 agonist: -2; CHRM4 antagonist: 99*; CHRM4 agonist: 16; CHRM5 PAM: -18; CHRM5 antagonist: 99*; M4 PAM: -42

Results for CC(C)(C)C(=O)OC[N+](C)(C)CCOC(=O)C(O)(c1ccccc1)C1CCCC1 (centres undefined) ?
CHRM5 agonist: -14; CHRM4 antagonist: 99*; CHRM4 agonist: 0; CHRM5 PAM: -34; CHRM5 antagonist: 99*; M4 PAM: -24

How did Cc1ncoc1C(=O)NCC1=C(c2ccc(S(C)(=O)=O)cc2)C[C@@H]2CC[C@H]1N2CCOc1ccccc1 do in these assays?
CHRM5 agonist: -3; CHRM4 antagonist: -1; CHRM4 agonist: 1; CHRM5 PAM: 3; CHRM5 antagonist: -7; M4 PAM: 8

What do the screens show for `CC1CC(OC(=O)c2ccccc2)CC(C)N1C` (centres undefined)?
CHRM5 agonist: -7; CHRM4 antagonist: 30*; CHRM4 agonist: 0; CHRM5 PAM: -17; CHRM5 antagonist: 16; M4 PAM: -17

What do the screens show for `COC(=O)C1=C(c2ccccc2)C[C@@H]2CC[C@H]1N2C(=O)NCc1ccc(F)cc1`?
CHRM5 agonist: -11; CHRM4 antagonist: 47*; CHRM4 agonist: -1; CHRM5 PAM: -19; CHRM5 antagonist: 12; M4 PAM: -14

How did Cc1ncc(CN2CCCC(C(=O)c3ccc(C(C)(C)C)cc3)C2)s1 (centres undefined) do in these assays?
CHRM5 agonist: -5; CHRM4 antagonist: 23; CHRM4 agonist: 10; CHRM5 PAM: -19; CHRM5 antagonist: 29*; M4 PAM: -22

How did S=C1NCCN1 do in these assays?
CHRM5 agonist: 0; CHRM4 antagonist: 30*; CHRM4 agonist: 1; CHRM5 PAM: -5; CHRM5 antagonist: -1; M4 PAM: -11

Bioassay records from PubChem BioAssay.
